Reference: ChEMBL document CHEMBL2407075, “Sulphonamido-quinoxalines: search for anticancer agent” (Eur J Med Chem, 2013)

Columns and labels:
Assay type in all cases: functional
SK-MEL-2 = experiment: Growth inhibition of human SK-MEL-2 cells assessed as cell growth at 10^-8 M after 48 hrs by sulforhodamine B assay; settings: SK-MEL-2, 48 h, read-out: Activity
BT-549 = experiment: Growth inhibition of human BT549 cells assessed as cell growth at 10^-4 M after 48 hrs by sulforhodamine B assay; settings: BT-549, 48 h, read-out: Activity
Outline: (§1)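 Five-dose NCI-60 run (0.01, 0.1, 1, 10 and 100 µM, as 10-fold dilutions from a DMSO stock made at 400× the top final level). Cells were grown in RPMI 1640 with 5% FBS and 2 mM glutamine and plated for 24 h. They were then exposed for 48 h at 37 °C and 5% CO2. TCA fixation was followed by SRB staining with A515 read-out. Percent growth was taken relative to time-zero and control plates.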

SNB-75 = experiment: Growth inhibition of human SNB75 cells assessed as cell growth at 10^-4 M after 48 hrs by sulforhodamine B assay; settings: SNB-75, 48 h, read-out: Activity
786-0 = experiment: Growth inhibition of human 786-0 cells assessed as cell growth at 10^-7 M after 48 hrs by sulforhodamine B assay; settings: 786-0, 48 h, read-out: Activity; outline: as §1
SK-MEL-5 [1] = experiment: Growth inhibition of human SK-MEL-5 cells assessed as cell growth at 10^-5 M after 48 hrs by sulforhodamine B assay; settings: SK-MEL-5, 48 h, read-out: Activity
MDA-MB-231 = experiment: Growth inhibition of human MDA-MB-231 cells assessed as cell growth at 10^-6 M after 48 hrs by sulforhodamine B assay; settings: MDA-MB-231, 48 h, read-out: Activity
MCF7 = experiment: Growth inhibition of human MCF7 cells assessed as cell growth at 10^-7 M after 48 hrs by sulforhodamine B assay; settings: MCF7, 48 h, read-out: Activity
RXF 393 = experiment: Growth inhibition of human RXF393 cells assessed as cell growth at 10^-7 M after 48 hrs by sulforhodamine B assay; settings: RXF 393, 48 h, read-out: Activity
OVCAR-5 = experiment: Growth inhibition of human OVCAR5 cells after 48 hrs by sulforhodamine B assay; settings: OVCAR-5, 48 h; for CC50: read-out: LC50 (the source's name)
Outline: (§2)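 Adherent cells in RPMI 1640 with 5% FBS and 2 mM L-glutamine were plated at 5000–40,000 cells/well and grown 24 h. Five concentrations (0.01–100 µM, DMSO stock) were added for 48 h at 37 °C. Cells were fixed with cold TCA (10% final) and stained with SRB, read at 515 nm. GI50 came from log concentration–growth curves against time-zero and control plates.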

NCI-H522 = experiment: Growth inhibition of human NCI-H522 cells assessed as cell growth at 10^-5 M after 48 hrs by sulforhodamine B assay; settings: NCI-H522, 48 h, read-out: Activity
HCT-15 = experiment: Growth inhibition of human HCT15 cells assessed as cell growth at 10^-4 M after 48 hrs by sulforhodamine B assay; settings: HCT-15, 48 h, read-out: Activity
Outline: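 Five-dose screen at NCI. Cells in RPMI 1640 with 5% FBS and 2 mM L-glutamine, seeded at 5000–40,000 cells/well and grown 24 h at 37 °C, 5% CO2 before dosing, with time-zero plates TCA-fixed. Drug diluted from DMSO stock to 0.01, 0.1, 1, 10 and 100 µM final, 48 h. Cells fixed with cold TCA (10% final), stained with 0.4% SRB and read at 515 nm. Percent growth from Tz, control and test absorbances; GI50, TGI and LC50 from dose-response curves.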

SR = experiment: Growth inhibition of human SR cells assessed as cell growth at 10^-5 M after 48 hrs by sulforhodamine B assay; settings: read-out: Activity
K562 = experiment: Growth inhibition of human K562 cells after 48 hrs by sulforhodamine B assay; settings: K562, 48 h; for CC50: read-out: LC50 (the source's name)
Outline: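 Five-dose NCI 60 screen at 0.01, 0.1, 1, 10 and 100 µM, 48 h exposure after 24 h preincubation, in RPMI 1640 with 5% FBS and 2 mM glutamine. Fixed with TCA (10% final for adherent cells, 16% for suspension cells), stained with SRB, A515 read. Percent growth uses time-zero (Tz), control and treated plates. GI50, TGI and LC50 are read from the dose-response curves.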

T47D = experiment: Growth inhibition of human T47D cells assessed as cell growth at 10^-6 M after 48 hrs by sulforhodamine B assay; settings: read-out: Activity
LOX IMVI = experiment: Growth inhibition of human LOXIMVI cells assessed as cell growth at 10^-5 M after 48 hrs by sulforhodamine B assay; settings: read-out: Activity
MOLT-4 = experiment: Growth inhibition of human MOLT4 cells assessed as cell growth at 10^-7 M after 48 hrs by sulforhodamine B assay; settings: MOLT-4, 48 h, read-out: Activity
SK-MEL-5 [2] = experiment: Growth inhibition of human SK-MEL-5 cells assessed as cell growth at 10^-7 M after 48 hrs by sulforhodamine B assay; settings: SK-MEL-5, 48 h, read-out: Activity
CAKI-1 = experiment: Growth inhibition of human CAKI-1 cells assessed as cell growth at 10^-5 M after 48 hrs by sulforhodamine B assay; settings: CAKI-1, 48 h, read-out: Activity; outline: as §1
TK-10 [3] = experiment: Growth inhibition of human TK10 cells assessed as cell growth at 10^-4 M after 48 hrs by sulforhodamine B assay; settings: TK-10, 48 h, read-out: Activity
TK-10 [4] = experiment: Growth inhibition of human TK10 cells assessed as cell growth at 10^-6 M after 48 hrs by sulforhodamine B assay; settings: TK-10, 48 h, read-out: Activity
SK-MEL-5 [5] = experiment: Growth inhibition of human SK-MEL-5 cells assessed as cell growth at 10^-6 M after 48 hrs by sulforhodamine B assay; settings: SK-MEL-5, 48 h, read-out: Activity
ACHN = experiment: Growth inhibition of human ACHN cells assessed as cell growth at 10^-5 M after 48 hrs by sulforhodamine B assay; settings: read-out: Activity; outline: as §1
DU-145 = experiment: Growth inhibition of human DU145 cells assessed as cell growth at 10^-8 M after 48 hrs by sulforhodamine B assay; settings: DU-145, 48 h, read-out: Activity; outline: as §1
SN12C = experiment: Growth inhibition of human SN12C cells assessed as cell growth at 10^-7 M after 48 hrs by sulforhodamine B assay; settings: read-out: Activity
HOP-92 = experiment: Growth inhibition of human HOP92 cells after 48 hrs by sulforhodamine B assay; settings: HOP-92, 48 h; for CC50: read-out: LC50 (the source's name); outline: as §2
UACC-257 = experiment: Growth inhibition of human UACC257 cells after 48 hrs by sulforhodamine B assay; settings: UACC-257, 48 h, read-out: LC50 (the source's name)
Outline: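 NCI-60 screen. Cells grown in RPMI 1640 with 5% FBS and 2 mM L-glutamine, plated at 5000–40,000 cells/well and preincubated 24 h at 37 °C, 5% CO2. A time-zero plate is TCA-fixed at drug addition. DMSO stocks diluted in medium; five concentrations (0.01, 0.1, 1, 10, 100 µM). Exposure 48 h, then cold TCA fixation and 0.4% SRB staining, absorbance at 515 nm. GI50 is taken from the growth-percentage curve relative to time zero and control.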

O=S(=O)(Nc1ccc(Cl)cc1)c1ccc2nc(-c3ccccc3)c(-c3ccccc3)nc2c1
growth at 0.01 µM (SK-MEL-2): 93% | growth at 100 µM (BT-549): 61% | growth at 100 µM (SNB-75): 46% | growth at 0.1 µM (786-0): 88% | growth at 10 µM (SK-MEL-5 [1]): -99% | growth at 1 µM (MDA-MB-231): 83% | growth at 0.1 µM (MCF7): 95% | growth at 0.1 µM (RXF 393): 103% | TGI (OVCAR-5): > 100 µM | CC50 (OVCAR-5): > 100 µM | growth at 10 µM (NCI-H522): -34% | growth at 100 µM (HCT-15): 68% | growth at 10 µM (SR): -48% | TGI (K562): > 100 µM | CC50 (K562): > 100 µM | growth at 1 µM (T47D): 69% | growth at 10 µM (LOX IMVI): 3% | growth at 0.1 µM (MOLT-4): 94% | growth at 0.1 µM (SK-MEL-5 [2]): 95% | growth at 10 µM (CAKI-1): -35% | growth at 100 µM (TK-10 [3]): 86% | growth at 1 µM (TK-10 [4]): 108% | growth at 1 µM (SK-MEL-5 [5]): 83% | growth at 10 µM (ACHN): 6% | growth at 0.01 µM (DU-145): 105% | growth at 0.1 µM (SN12C): 96% | GI50 (HOP-92): 2.03 µM | CC50 (HOP-92): > 100 µM | CC50 (UACC-257): > 100 µM

O=S(=O)(Nc1ccccn1)c1ccc2nc(-c3ccccc3)c(-c3ccccc3)nc2c1
growth at 0.01 µM (SK-MEL-2): 99% | growth at 100 µM (BT-549): 49% | growth at 100 µM (SNB-75): 20% | growth at 0.1 µM (786-0): 92% | growth at 10 µM (SK-MEL-5 [1]): -93% | growth at 1 µM (MDA-MB-231): 89% | growth at 0.1 µM (MCF7): 96% | growth at 0.1 µM (RXF 393): 109% | TGI (OVCAR-5): > 100 µM | CC50 (OVCAR-5): > 100 µM | growth at 10 µM (NCI-H522): -42% | growth at 100 µM (HCT-15): 63% | growth at 10 µM (SR): -42% | GI50 (K562): 2.72 µM | TGI (K562): > 100 µM | CC50 (K562): > 100 µM | growth at 1 µM (T47D): 54% | growth at 10 µM (LOX IMVI): -93% | growth at 0.1 µM (MOLT-4): 95% | growth at 0.1 µM (SK-MEL-5 [2]): 92% | growth at 10 µM (CAKI-1): -11% | growth at 100 µM (TK-10 [3]): 54% | growth at 1 µM (TK-10 [4]): 114% | growth at 1 µM (SK-MEL-5 [5]): 78% | growth at 10 µM (ACHN): 6% | growth at 0.01 µM (DU-145): 102% | growth at 0.1 µM (SN12C): 93% | GI50 (HOP-92): 1.94 µM | CC50 (HOP-92): > 100 µM | CC50 (UACC-257): > 100 µM
